{
  "source": "ChEMBL document CHEMBL1137373",
  "about": "(J Med Chem, 2006)",
  "key": {"[1]": {"target": "T1, Amyloid-beta precursor protein (Homo sapiens, UniProt P05067)", "T1 sequence (P05067 whole entry)": "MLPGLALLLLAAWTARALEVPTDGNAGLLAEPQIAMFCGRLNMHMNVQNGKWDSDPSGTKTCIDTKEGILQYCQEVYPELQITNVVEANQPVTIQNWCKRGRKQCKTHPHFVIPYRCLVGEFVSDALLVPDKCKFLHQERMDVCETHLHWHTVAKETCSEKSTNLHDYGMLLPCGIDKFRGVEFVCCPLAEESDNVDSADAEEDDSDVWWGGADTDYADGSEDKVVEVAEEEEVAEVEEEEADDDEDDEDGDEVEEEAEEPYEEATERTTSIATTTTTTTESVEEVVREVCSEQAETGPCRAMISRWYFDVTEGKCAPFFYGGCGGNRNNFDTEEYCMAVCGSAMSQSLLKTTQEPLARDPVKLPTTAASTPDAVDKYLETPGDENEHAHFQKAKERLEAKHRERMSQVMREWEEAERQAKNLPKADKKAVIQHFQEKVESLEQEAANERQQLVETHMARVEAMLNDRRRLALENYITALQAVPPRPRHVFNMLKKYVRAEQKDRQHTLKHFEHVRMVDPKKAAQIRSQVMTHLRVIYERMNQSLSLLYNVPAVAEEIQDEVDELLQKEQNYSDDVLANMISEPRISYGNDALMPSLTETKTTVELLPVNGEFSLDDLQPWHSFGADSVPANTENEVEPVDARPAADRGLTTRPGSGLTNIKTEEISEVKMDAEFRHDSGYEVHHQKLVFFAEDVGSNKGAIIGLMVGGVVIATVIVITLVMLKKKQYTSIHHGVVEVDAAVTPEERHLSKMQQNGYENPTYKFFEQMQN", "test": "Displacement of [125I]IMSB from beta amyloid protein 40"}, "[2]": {"target": "T1, Amyloid-beta precursor protein", "test": "Displacement of [125I]IMPY from beta amyloid protein 40"}, "[3]": {"test": "Partition coefficient, log P of the compound", "format": "physicochemical", "details": "octanol/water; call rule not given here", "how_it_was_run": "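Radioligand added to octanol/water (600 µL each), vortexed 3 min, centrifuged 2000 rpm 5 min. Aliquots of both layers counted, repartitioned until consistent. Run in triplicate. Log P taken as log of octanol/water cpm ratio.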"}, "Mus musculus [4]": {"test_system": "Mus musculus", "test": "Biodistribution in muscle of iv dosed ICR mouse after 60 mins", "format": "ADME, organism-based, Muscle tissue", "details": "in vivo, 1 h", "how_it_was_run": "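Male ICR mice (25-30 g, four per time point) injected by tail vein with radioligand (0.74 MBq 125I or 1.85 MBq 18F) in 0.2 mL 10% ethanol-saline. Sacrificed at 2, 30, 60 or 120 min. Blood, organs, muscle and thyroid or bone weighed and counted in a gamma counter. Expressed as % injected dose per gram.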"}, "Mus musculus [5]": {"test_system": "Mus musculus", "test": "Biodistribution in spleen of iv dosed piperine-treated ICR mouse after 60 mins", "format": "ADME, organism-based", "details": "in vivo, 1 h", "how_it_was_run": "(§1)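 Male ICR mice (25-30 g, four per time point) given radioligand mixed with piperine (2 mg/kg) in 0.2 mL 10% ethanol-saline by tail vein, 1.85 MBq for the 18F tracer. Killed at 2, 30, 60 or 120 min. Blood and organs removed, weighed and gamma-counted. Data given as % injected dose per gram tissue.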"}, "Mus musculus [6]": {"test_system": "Mus musculus", "test": "Biodistribution in kidney of iv dosed piperine-treated ICR mouse after 2 mins", "format": "ADME, organism-based", "details": "in vivo", "how_it_was_run": "as §1"}, "Mus musculus [7]": {"test_system": "Mus musculus", "test": "Biodistribution in brain of iv dosed piperine-treated ICR mouse after 2 mins", "format": "ADME, organism-based", "details": "in vivo", "how_it_was_run": "as §1"}, "Mus musculus [8]": {"test_system": "Mus musculus", "test": "Biodistribution in blood of iv dosed piperine-treated ICR mouse after 60 mins", "format": "ADME, organism-based", "details": "in vivo, 1 h", "how_it_was_run": "as §1"}, "Mus musculus [9]": {"test_system": "Mus musculus", "test": "Stability in iv dosed ICR mouse blood after 60 mins", "format": "ADME, organism-based", "details": "in vivo, 1 h", "how_it_was_run": "(§2)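 Male ICR mice (25-30 g) given 18F radioligand (14.8 MBq/mouse) by tail vein, killed at 2, 30 and 60 min. Blood and whole brain homogenized in 1 mL chilled absolute ethanol, centrifuged 3000 rpm 3 min. Supernatant analysed by radio-TLC (20:1 CH2Cl2-CH3OH and 1:1:0.01 CH2Cl2-CH3OH-triethylamine) for percent parent radioligand.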"}, "Mus musculus [10]": {"test_system": "Mus musculus", "test": "Stability in iv dosed ICR mouse brain after 60 mins", "format": "ADME, organism-based", "details": "in vivo, 1 h", "how_it_was_run": "as §2"}, "Homo sapiens": {"species_on_record": "Homo sapiens", "test": "Increase in bioavailability in human in presence of piperine after 45 mins", "format": "ADME, organism-based", "details": "in vivo, 0.75 h"}, "Rattus norvegicus": {"species_on_record": "Rattus norvegicus", "test": "Increase in bioavailability in rat in presence of piperine at 1 to 2 hrs", "format": "ADME, organism-based", "details": "in vivo"}},
  "data": [
    {"smiles": "COc1cc(/C=C/C(O)=C/C(=O)/C=C/c2cc(I)c(O)c(OC)c2)ccc1O", "values": [
      {"measurement": "Ki", "setting": "[1]", "value": 9.37, "unit": "nM"}
    ]},
    {"smiles": "COc1cc(/C=C/C(O)=C/C(C)=O)ccc1OCCF", "values": [
      {"measurement": "Ki", "setting": "[2]", "value": 958, "unit": "nM"}
    ]},
    {"smiles": "COc1cc(/C=C/C(C)=O)cc(I)c1O", "values": [
      {"measurement": "Ki", "setting": "[1]", "value": 20, "unit": "nM"},
      {"measurement": "Ki", "setting": "[2]", "value": 36.6, "unit": "nM"}
    ]},
    {"smiles": "COc1cc(/C=C/C(O)=C/C(C)=O)ccc1OCCCF", "values": [
      {"measurement": "Ki", "setting": "[2]", "value": 316, "unit": "nM"}
    ]},
    {"smiles": "COc1cc(/C=C/C(O)=C/C(C)=O)cc([125I])c1O", "values": [
      {"measurement": "logP", "setting": "[3]", "value": 1.35},
      {"measurement": "Drug uptake", "setting": "Mus musculus [4]", "value": 0.26, "unit": "% ID/g"}
    ]},
    {"smiles": "COc1cc(/C=C/C(O)=C/C(C)=O)cc(I)c1O", "values": [
      {"measurement": "Ki", "setting": "[2]", "value": 24.9, "unit": "nM"}
    ]},
    {"smiles": "COc1cc(/C=C/C(O)=C/C(=O)/C=C/c2ccc(OCCC[18F])c(OC)c2)ccc1O", "values": [
      {"measurement": "Drug uptake", "setting": "Mus musculus [5]", "value": 41.07, "unit": "% ID/g"},
      {"measurement": "Drug uptake", "setting": "Mus musculus [6]", "value": 8.69, "unit": "% ID/g"},
      {"measurement": "logP", "setting": "[3]", "value": 1.84},
      {"measurement": "Drug uptake", "setting": "Mus musculus [7]", "value": 0.77, "unit": "% ID/g"},
      {"measurement": "Drug uptake", "setting": "Mus musculus [4]", "value": 0.27, "unit": "% ID/g"},
      {"measurement": "Drug uptake", "setting": "Mus musculus [8]", "value": 0.82, "unit": "% ID/g"},
      {"measurement": "Activity", "setting": "Mus musculus [9]", "value": "Not Active"},
      {"measurement": "Activity", "setting": "Mus musculus [10]", "value": "Active"}
    ]},
    {"smiles": "COc1cc(/C=C/C(O)=C/C(=O)/C=C/c2ccc(OCCCF)c(OC)c2)ccc1O", "values": [
      {"measurement": "Ki", "setting": "[1]", "value": 0.07, "unit": "nM"}
    ]},
    {"smiles": "COc1cc(/C=C/C(C)=O)ccc1OCCCF", "values": [
      {"measurement": "Ki", "setting": "[2]", "value": 839, "unit": "nM"}
    ]},
    {"smiles": "COc1cc(/C=C/C(C)=O)ccc1OCCF", "values": [
      {"measurement": "Ki", "setting": "[2]", "value": 233, "unit": "nM"}
    ]},
    {"smiles": "COc1cc(/C=C/C(O)=C/C(=O)/C=C/c2cc([125I])c(O)c(OC)c2)ccc1O", "values": [
      {"measurement": "logP", "setting": "[3]", "value": 0.94}
    ]},
    {"smiles": "O=C(O)c1cc(/N=N/c2ccc(-c3ccc(/N=N/c4ccc(O)c(C(=O)O)c4)cc3)cc2)ccc1O", "note": "[CHRYSAMINE G]", "values": [
      {"measurement": "Ki", "setting": "[1]", "value": 0.16, "unit": "nM"}
    ]},
    {"smiles": "COc1cc(/C=C/C(=O)CC(=O)/C=C/c2ccc(O)c(OC)c2)ccc1O", "note": "[CURCUMIN]", "values": [
      {"measurement": "Bioavailability Increase", "setting": "Homo sapiens", "value": 2000, "unit": "%"},
      {"measurement": "Bioavailability Increase", "setting": "Rattus norvegicus", "value": 154, "unit": "%"}
    ]}
  ]
}
